Values joined by “and” are separate entries in the source; they are usually repeats but may differ in a detail not shown here. Identical values can stand only once. Each block holds one molecule with its values, some of them ahead of it.
Columns and labels:
[1] = target: T1, Melanin-concentrating hormone receptor 1 (Homo sapiens, UniProt Q99705); test: Inhibition of melanin concentrating hormone receptor 1 mediated [Ca2+] release in IMR-32 cells in Ca+2 release cell assay; type: functional, cell-based
T1 sequence (Q99705 whole entry): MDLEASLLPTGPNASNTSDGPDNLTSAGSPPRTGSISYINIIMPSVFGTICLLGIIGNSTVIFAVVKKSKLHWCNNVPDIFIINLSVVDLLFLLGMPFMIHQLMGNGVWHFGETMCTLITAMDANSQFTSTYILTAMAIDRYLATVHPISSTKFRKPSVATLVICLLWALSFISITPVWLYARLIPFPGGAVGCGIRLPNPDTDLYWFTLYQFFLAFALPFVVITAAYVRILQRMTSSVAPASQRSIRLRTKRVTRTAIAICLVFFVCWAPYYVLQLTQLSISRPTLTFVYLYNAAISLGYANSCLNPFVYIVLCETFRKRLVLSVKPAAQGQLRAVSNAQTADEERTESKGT

[2] = target: T1, Melanin-concentrating hormone receptor 1; test: Inhibitory concentration aganist melanin concentrating hormone receptor 1 expressed in IMR-32 cells using [125I]MCH; type: cell-based
[3] = Concentration in diet-induced obese mouse brain 12 h after 10 mg/kg oral administration; type: ADME, organism-based; parameters: dose 10 mg/kg, route oral; details: read-out: C12h
How it was run: (§1)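 Diet-induced obese mice were given a single oral dose of 10 mg/kg. Plasma and brain were sampled over 24 h. […] Values are mean ± SEM, n = 3.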

[4] = Brain area under concentration curve after oral administration in diet-induced obese mouse at a dose of 10 mg/kg for 0-24 hr period, n=3; type: ADME, organism-based; parameters: time < 24 hr, dose 10 mg/kg, route oral; details: in vivo; how it was run: as §1
[5] = Plasma area under concentration curve after oral administration in diet-induced obese mouse at a dose of 10 mg/kg for 0-24 hr period,n=3; type: ADME, organism-based; parameters: time < 24 hr, dose 10 mg/kg, route oral; how it was run: as §1
[6] = Maximum concentration in diet-induced obese mouse brain at 10 mg/kg oral administration; n=3; type: ADME, organism-based; parameters: dose 10 mg/kg, route oral; how it was run: as §1
[7] = Plasma concentration at the end of the first infusion in dog cardiovascular assay; value is in between 1.36-1.43; type: ADME, Canis lupus familiaris; details: iv
[8] = Plasma concentration at the end of the first infusion in dog cardiovascular assay; value is in between 2.75-2.93; type: ADME, Canis lupus familiaris; details: iv
[9] = Brain area under concentration curve after peroral administration in lean mouse at a dose of 10 mg/kg; type: ADME, organism-based; parameters: dose 10 mg/kg, route oral; details: in vivo, po
[10] = Plasma area concentration under curve after peroral administration in lean mouse at a dose of 10 mg/kg; type: ADME, organism-based; parameters: dose 10 mg/kg, route oral; details: po
How it was run: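 Single oral dose of 10 mg/kg given to lean mice. Plasma exposure is expressed as AUC, and brain AUC was measured alongside it. Interanimal variability was below 25% for all values.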

[11] = Plasma concentration after intravenous infusion at a dose of 80 mg/kg measured after approximately 12 min; type: ADME, organism-based, Canis lupus familiaris; parameters: dose 80 mg/kg, route intravenous; details: dog, read-out: Activity
Mus musculus [12] = test: Percent change in body weight after oral administration at a dose of 10 mg/kg b.i.d. as compare to vehicle (1% Tween-80 in water) observed for 13 days
[13] = Half-life after iv administration at a dose 2.5 mg/kg; type: ADME, organism-based, Canis lupus familiaris; parameters: dose 2.5 mg/kg, route intravenous; details: dog, in vivo
How it was run: (§2)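 Male beagle dogs received a single intravenous bolus of 2.5 mg/kg. Plasma was sampled to derive half-life, Cmax, plasma clearance and AUC0-∞. Values are mean ± SEM.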

[14] = Drug concentration in plasma 1 hr after final dose of 30 mg/kg administered orally; type: ADME, organism-based; parameters: dose 30 mg/kg, route oral; details: mouse, po, read-out: Activity
How it was run: (§3)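 Diet-induced obese mice were dosed orally at 10 or 30 mg/kg b.i.d. for 13 days. Body weight was expressed as % change from vehicle controls. Plasma (μg/mL) and brain (μg/g) drug levels were measured 1 h after the final dose. Values are mean ± SEM, n = 3.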

[15] = Plasma concentration after intravenous infusion at a dose of 8 mg/kg/30 min; type: ADME, organism-based, Canis lupus familiaris; parameters: route intravenous; details: dog, read-out: Activity
Mus musculus [16] = test: Drug concentration in brain 1 hr after final dose of 10 mg/kg, administered orally; details: po
[17] = Peak plasma concentration after oral administration; type: ADME, organism-based, Canis lupus familiaris; parameters: route oral; details: dog
[18] = Half-life after oral administration; type: ADME, organism-based, Canis lupus familiaris; details: dog, in vivo
[19] = Plasma clearance after iv administration at a dose 2.5 mg/kg; type: ADME, organism-based, Canis lupus familiaris; parameters: dose 2.5 mg/kg, route intravenous; details: dog, read-out: Clp (converted); how it was run: as §2
[20] = target: Dopamine receptor (Homo sapiens) (UniProt P14416+P35462+P21918+P21917+P21728); test: Non-selective inhibition against dopamine receptor at 10 uM; type: protein assay
[21] = Drug concentration in plasma 1 hr after final dose of 10 mg/kg administered orally; type: ADME, organism-based; parameters: dose 10 mg/kg, route oral; details: mouse, po, read-out: Activity; how it was run: as §3
[22] = Plasma concentration after intravenous infusion at a dose of 26 mg/kg/30 min; type: ADME, organism-based, Canis lupus familiaris; parameters: route intravenous; details: dog, read-out: Activity
Mus musculus [23] = test: Percent change in body weight after oral administration at a dose of 30 mg/kg b.i.d. as compare to vehicle (1% Tween-80 in water) observed for 13 days
[24] = Bioavailability after oral administration; type: ADME, organism-based, Canis lupus familiaris; details: dog, in vivo, read-out: Activity
[25] = Plasma area under curve after oafter iv administration at a dose 2.5 mg/kg; type: ADME, organism-based, Canis lupus familiaris; parameters: dose 2.5 mg/kg, route intravenous; details: dog, in vivo; how it was run: as §2
Mus musculus [26] = test: Percent change in body weight after oral administration at a dose of 10 mg/kg b.i.d. as compare to vehicle (1% Tween-80 in water) observed for 28 days
[27] = Peak plasma concentration after iv administration at a dose 2.5 mg/kg; type: ADME, organism-based, Canis lupus familiaris; parameters: dose 2.5 mg/kg, route intravenous; details: dog; how it was run: as §2
[28] = target: Adrenergic receptor alpha-1 (Homo sapiens) (UniProt P35348+P25100+P35368); test: Non-selective inhibition against adrenergic-alpha-1 receptor at 10 uM; type: protein assay
[29] = Drug concentration in brain 1 hr after final dose of 10 mg/kg, administered orally; type: ADME, organism-based; parameters: dose 10 mg/kg, route oral; details: mouse, po, read-out: Activity; how it was run: as §3
[30] = target: Voltage-gated inwardly rectifying potassium channel KCNH2 (Homo sapiens, UniProt Q12809); test: Inhibition of human potassium channel HERG
Chain of Voltage-gated inwardly rectifying potassium channel KCNH2 (Q12809 whole entry): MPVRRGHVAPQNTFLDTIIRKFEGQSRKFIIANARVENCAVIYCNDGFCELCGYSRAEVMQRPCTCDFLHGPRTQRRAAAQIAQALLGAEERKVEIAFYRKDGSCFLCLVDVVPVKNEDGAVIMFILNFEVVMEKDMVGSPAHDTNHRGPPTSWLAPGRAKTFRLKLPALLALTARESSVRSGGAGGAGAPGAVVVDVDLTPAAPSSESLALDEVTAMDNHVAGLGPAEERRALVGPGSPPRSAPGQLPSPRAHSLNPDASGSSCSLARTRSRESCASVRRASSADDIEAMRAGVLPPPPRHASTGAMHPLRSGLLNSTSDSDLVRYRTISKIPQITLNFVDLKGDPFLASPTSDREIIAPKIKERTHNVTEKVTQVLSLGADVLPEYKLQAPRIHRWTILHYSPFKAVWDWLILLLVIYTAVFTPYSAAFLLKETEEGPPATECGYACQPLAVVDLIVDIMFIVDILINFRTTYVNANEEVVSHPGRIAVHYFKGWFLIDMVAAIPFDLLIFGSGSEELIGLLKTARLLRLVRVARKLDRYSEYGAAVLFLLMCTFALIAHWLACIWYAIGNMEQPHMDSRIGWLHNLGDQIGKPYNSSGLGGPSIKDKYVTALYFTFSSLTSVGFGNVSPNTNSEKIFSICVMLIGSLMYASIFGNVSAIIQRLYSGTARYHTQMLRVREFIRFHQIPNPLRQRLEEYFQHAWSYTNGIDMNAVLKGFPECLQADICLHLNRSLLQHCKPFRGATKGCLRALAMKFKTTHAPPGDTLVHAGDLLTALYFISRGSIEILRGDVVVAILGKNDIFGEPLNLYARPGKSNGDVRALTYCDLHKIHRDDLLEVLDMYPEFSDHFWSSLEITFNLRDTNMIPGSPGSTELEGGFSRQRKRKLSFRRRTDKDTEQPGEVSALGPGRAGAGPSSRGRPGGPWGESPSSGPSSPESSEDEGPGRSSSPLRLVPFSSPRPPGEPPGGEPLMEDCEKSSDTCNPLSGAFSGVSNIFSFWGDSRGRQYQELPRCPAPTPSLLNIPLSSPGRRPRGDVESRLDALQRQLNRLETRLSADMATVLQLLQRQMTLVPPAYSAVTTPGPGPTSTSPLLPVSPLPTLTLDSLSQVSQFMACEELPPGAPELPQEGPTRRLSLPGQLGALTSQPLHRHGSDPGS

Mus musculus [31] = test: Percent change in body weight after oral administration at a dose of 30 mg/kg b.i.d. as compare to vehicle (1% Tween-80 in water) observed for 28 days
[32] = Plasma area under concentration curve after peroral administration in lean mouse at a dose of 10 mg/kg; type: ADME, organism-based; parameters: dose 10 mg/kg, route oral; details: po

IC50 [1]: 189 nM
IC50 [2]: 6 nM
Structure (SMILES): O=c1cc(NC2CCN(Cc3ccc4sccc4c3)CC2)c2cc(Cl)ccc2o1

concentration at 12 h [3]: 18 ng/g
AUC [4]: 1.18 µg·h/g
AUC at 24 h [5]: 2870 ng·h/mL
IC50 [1]: 63 nM
Cmax [6]: 182 ng/g
IC50 [2]: 7 nM
Structure (SMILES): O=c1cc(NC2CCN(Cc3ccc4[nH]ccc4c3)CC2)c2cc(Cl)ccc2o1

IC50 [1]: 28 nM
IC50 [2]: 24 nM
Structure (SMILES): O=c1cc(NC2CCN(Cc3ccc4cc[nH]c4c3)CC2)c2cc(Cl)ccc2o1

IC50 [1]: 11 nM
Structure (SMILES): COc1ccc2oc(O)c/c(=N\C3CCN(Cc4ccc5c(c4)OCO5)CC3)c2c1
Activity [7]: 2.84 µg/mL
Activity [8]: 2.84 µg/mL

IC50 [1]: 92 nM
IC50 [2]: 21 nM
Structure (SMILES): O=c1cc(NC2CCN(Cc3ccc4ccccc4c3)CC2)c2cc(Cl)ccc2o1

AUC [9]: 2.6 µg·h/g
AUC [10]: 1920 ng·h/mL
IC50 [1]: 211 nM
IC50 [2]: 9 nM
Structure (SMILES): O=c1cc(NC2CCN(C/C=C/c3ccccc3)CC2)c2cc(Cl)ccc2o1

IC50 [1]: 581 nM
IC50 [2]: 19 nM
Structure (SMILES): O=c1cc(NC2CCN(Cc3ccc4c(c3)OC(F)(F)O4)CC2)c2cc(Cl)ccc2o1

IC50 [1]: 1040 nM
IC50 [2]: 191 nM
Structure (SMILES): O=c1cc(NC2CCN(C/C=C/c3ccccc3)CC2)c2ccccc2o1

AUC [4]: 0 µg·h/g
IC50 [1]: 163 nM
IC50 [2]: 3 nM
Structure (SMILES): O=c1cc(NC2CCN(Cc3ccc4ocnc4c3)CC2)c2cc(Cl)ccc2o1

IC50 [1]: 162 nM
IC50 [2]: 60 nM
Structure (SMILES): Cn1ccc2ccc(CN3CCC(/N=c4\cc(O)oc5ccc(Cl)cc45)CC3)cc21

AUC [4]: 0.449 µg·h/g
AUC at 24 h [5]: 621 ng·h/mL
IC50 [1]: 41 nM
Cmax [6]: 294 ng/g
IC50 [2]: 27 nM
Structure (SMILES): O=c1cc(NC2CCN(Cc3ccc4c(c3)CCO4)CC2)c2cc(Cl)ccc2o1

IC50 [1]: > 10000 nM
Structure (SMILES): CC(C)(C)c1ccc(CN2CCC(/N=c3\cc(O)oc4ccc(Cl)cc34)CC2)cc1

concentration at 0.2 h [11]: 19900 ng/mL
concentration at 12 h [3]: 175 ng/g
half-life [13]: 3.9 h
concentration at 1 h [14]: 6010 ng/mL
concentration at 0.5 h [15]: 3330 ng/mL
AUC at 24 h [5]: 6350 ng·h/mL
concentration at 1 h (Mus musculus [16]): 6460 ng/g
Cmax [17]: 200 ng/mL
half-life [18]: 4.4 h
clearance [19]: 15.8 mL/min/kg
IC50 [1]: 28 nM
inhibition [20]: 60%
concentration at 1 h [21]: 2000 ng/mL
concentration at 0.5 h [22]: 11800 ng/mL
Cmax [6]: 454 ng/g
bioavailability [24]: 48%
AUC [25]: 2660 ng·h/mL
IC50 [2]: 2 nM
Cmax [27]: 1600 ng/mL
inhibition [28]: 75% and 69%
concentration at 1 h [29]: 2210 ng/g
Structure (SMILES): O=c1cc(NC2CCN(Cc3ccc4c(c3)OCO4)CC2)c2cc(Cl)ccc2o1
% change (Mus musculus [12]): -6.9%
% change (Mus musculus [23]): -18.2%
% change (Mus musculus [26]): -16%
IC50 [30]: 2250 nM
% change (Mus musculus [31]): -31%

AUC [9]: 0.43 µg·h/g
IC50 [1]: 44 nM
AUC [32]: 980 ng·h/mL
IC50 [2]: 4 nM
Structure (SMILES): COc1ccc2oc(O)c/c(=N\C3CCN(C/C=C/c4ccccc4)CC3)c2c1

IC50 [1]: 461 nM
IC50 [2]: 75 nM
Structure (SMILES): O=c1cc(NC2CCN(Cc3ccc4ncoc4c3)CC2)c2cc(Cl)ccc2o1

Source: ChEMBL document CHEMBL1141081, “Discovery and characterization of aminopiperidinecoumarin melanin concentrating hormone receptor 1 antagonists” (J Med Chem, 2005)
